Measurements taken from ChEMBL document CHEMBL4680346, “Novel arylcarbamate-N-acylhydrazones derivatives as promising BuChE inhibitors: Design, synthesis, molecular modeling and biological evaluation” (Bioorg Med Chem, 2021).

Legend:
[1] = target: Cholinesterase (Equus caballus) (UniProt P81908); test: Inhibition of equine serum BuChE at 10 uM using butyrylthiocholine chloride as substrate preincubated for 15 mins followed by substrate addition and measured after 4 mins by Ellman's method; assay type: cell-free; conditions: time 19.0 min
[2] = target: Acetylcholinesterase (Electrophorus electricus, UniProt O42275); test: Inhibition of Electrophorus electricus AChE using acetylthiocholine iodide as substrate preincubated for 15 mins followed by substrate addition and measured after 4 mins by Ellman's method
[3] = target: Acetylcholinesterase (Electrophorus electricus) (UniProt O42275); test: Inhibition of Electrophorus electricus AChE at 100 uM using acetylthiocholine iodide as substrate preincubated for 15 mins followed by substrate addition and measured after 4 mins by Ellman's method; conditions: time 19.0 min
[4] = target: T1, Cholinesterase (Equus caballus, UniProt P81908); test: Inhibition of equine serum BuChE using butyrylthiocholine chloride as substrate preincubated for 15 mins followed by substrate addition and measured after 4 mins by Ellman's method; assay type: cell-free
[5] = target: Cholinesterase (Equus caballus) (UniProt P81908); test: Inhibition of equine serum BuChE at 100 uM using butyrylthiocholine chloride as substrate preincubated for 15 mins followed by substrate addition and measured after 4 mins by Ellman's method; assay type: cell-free
[6] = target: T1, Cholinesterase; test: Non-Competitive inhibition of equine serum BuChE using varying concentrations of butyrylthiocholine iodide as substrate by Lineweaver-burk plot analysis; assay type: cell-free
Method in brief: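 Equine serum BuChE kinetics by the Ellman read-out with butyrylthiocholine at 0.025–2.0 mM. Run without inhibitor and with inhibitor at 0.5 and 1.0 µM. Reciprocal initial rate was plotted against reciprocal substrate concentration (Lineweaver-Burk) to assign the inhibition mode.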

Chain of Acetylcholinesterase (Electrophorus electricus) (O42275 24-633 limits assumed): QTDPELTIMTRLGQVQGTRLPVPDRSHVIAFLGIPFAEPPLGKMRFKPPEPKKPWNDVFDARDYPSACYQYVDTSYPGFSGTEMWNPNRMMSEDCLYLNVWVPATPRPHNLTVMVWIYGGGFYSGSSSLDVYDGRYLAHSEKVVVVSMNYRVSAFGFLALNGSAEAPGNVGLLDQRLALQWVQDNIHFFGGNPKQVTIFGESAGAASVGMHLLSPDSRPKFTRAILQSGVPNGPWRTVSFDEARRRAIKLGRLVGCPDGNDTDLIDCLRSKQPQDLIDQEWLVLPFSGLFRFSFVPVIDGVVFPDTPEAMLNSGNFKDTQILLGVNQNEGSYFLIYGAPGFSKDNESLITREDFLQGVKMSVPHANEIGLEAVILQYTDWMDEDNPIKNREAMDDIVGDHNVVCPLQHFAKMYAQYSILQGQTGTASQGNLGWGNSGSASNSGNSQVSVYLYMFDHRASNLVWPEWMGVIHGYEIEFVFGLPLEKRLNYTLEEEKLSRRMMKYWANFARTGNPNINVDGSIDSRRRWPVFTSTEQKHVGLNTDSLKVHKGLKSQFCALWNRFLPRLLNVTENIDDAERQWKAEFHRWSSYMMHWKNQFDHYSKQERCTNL
Chain of Cholinesterase (Equus caballus) (P81908 whole entry): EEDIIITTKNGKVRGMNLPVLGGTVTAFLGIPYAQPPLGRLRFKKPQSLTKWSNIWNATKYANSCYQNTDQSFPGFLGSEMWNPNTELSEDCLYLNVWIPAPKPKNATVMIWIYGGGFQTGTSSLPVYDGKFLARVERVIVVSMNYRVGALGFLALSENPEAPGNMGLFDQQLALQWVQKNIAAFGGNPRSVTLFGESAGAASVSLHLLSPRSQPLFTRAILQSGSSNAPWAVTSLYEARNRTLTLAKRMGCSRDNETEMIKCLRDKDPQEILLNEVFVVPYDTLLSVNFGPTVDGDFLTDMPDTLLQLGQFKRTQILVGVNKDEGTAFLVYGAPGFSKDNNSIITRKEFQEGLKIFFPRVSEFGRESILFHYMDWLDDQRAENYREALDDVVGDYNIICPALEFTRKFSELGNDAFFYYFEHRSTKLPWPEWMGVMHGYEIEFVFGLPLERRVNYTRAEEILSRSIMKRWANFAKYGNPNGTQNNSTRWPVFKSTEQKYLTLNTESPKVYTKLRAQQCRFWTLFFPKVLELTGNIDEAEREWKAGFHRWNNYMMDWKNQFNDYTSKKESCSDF
T1 sequence (P81908 whole entry): as above
Chain of Acetylcholinesterase (O42275 whole entry): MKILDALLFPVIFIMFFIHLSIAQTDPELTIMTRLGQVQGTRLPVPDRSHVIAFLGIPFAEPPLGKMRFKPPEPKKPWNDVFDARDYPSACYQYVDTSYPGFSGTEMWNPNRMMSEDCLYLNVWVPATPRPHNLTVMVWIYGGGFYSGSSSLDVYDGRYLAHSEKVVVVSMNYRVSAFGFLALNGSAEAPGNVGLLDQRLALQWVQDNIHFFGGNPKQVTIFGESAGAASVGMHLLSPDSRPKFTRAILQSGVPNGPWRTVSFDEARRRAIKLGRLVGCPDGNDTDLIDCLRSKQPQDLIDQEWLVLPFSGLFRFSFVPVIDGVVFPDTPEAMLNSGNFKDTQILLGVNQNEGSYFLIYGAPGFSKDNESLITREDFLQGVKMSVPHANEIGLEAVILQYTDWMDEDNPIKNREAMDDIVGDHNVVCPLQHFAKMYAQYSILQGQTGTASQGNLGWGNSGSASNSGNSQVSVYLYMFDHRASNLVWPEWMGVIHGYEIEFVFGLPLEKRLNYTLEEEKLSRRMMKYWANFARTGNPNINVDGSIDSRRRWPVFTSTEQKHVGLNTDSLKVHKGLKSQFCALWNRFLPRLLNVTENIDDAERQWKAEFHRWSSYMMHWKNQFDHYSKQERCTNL

Structure (SMILES)	inhibition [1]	IC50 [2]	inhibition [3]	IC50 [4]	inhibition [5]	Ki [6]
CN(C)C(=O)Oc1ccccc1/C=N/NC(=O)c1ccc(O)cc1	76.4%	> 100 µM	11.1%	0.18 µM	80.9%	–
CN(C)C(=O)Oc1ccc(/C=N/NC(=O)c2ccc(O)cc2)cc1	10.4%	> 100 µM	11.7%	> 100 µM	31%	–
COc1ccc(C(=O)N/N=C/c2ccc(OC(=O)N(C)C)c(OC)c2)cc1OC	74.8%	> 100 µM	24.7%	2.07 µM	78.5%	–
CN(C)C(=O)Oc1ccc(/C=N/NC(=O)c2cccc(O)c2)cc1	42.1%	> 100 µM	9.65%	29.3 µM	75.2%	–
COc1cc(/C=N/NC(=O)c2cccc(O)c2)ccc1OC(=O)N(C)C	50.1%	> 100 µM	19.9%	7.65 µM	62.2%	–
COc1cc(C(=O)N/N=C/c2ccc(OC(=O)N(C)C)c(OC)c2)ccc1O	57.3%	> 100 µM	29.2%	9.98 µM	49.7%	–
COc1cc(/C=N/NC(=O)c2ccc(O)cc2)ccc1OC(=O)N(C)C	68.4%	> 100 µM	23.6%	0.94 µM	73.4%	–
COc1cc(C(=O)N/N=C/c2ccc(OC(=O)N(C)C)cc2)ccc1O	44.6%	> 100 µM	20.1%	21.9 µM	63.9%	–
CN(C)C(=O)Oc1ccccc1/C=N/NC(=O)c1cccc(O)c1	74.9%	> 100 µM	18.2%	0.56 µM	82%	–
COc1ccc(C(=O)N/N=C/c2ccccc2OC(=O)N(C)C)cc1OC	62.1%	> 100 µM	21.9%	0.31 µM	74%	–
COc1ccc(C(=O)N/N=C/c2ccc(OC(=O)N(C)C)cc2)cc1OC	11.4%	> 100 µM	28.3%	> 100 µM	37.8%	–
COc1cc(C(=O)N/N=C/c2ccccc2OC(=O)N(C)C)ccc1O	73%	> 100 µM	24.9%	0.07 µM	77.8%	97 µM
